The source of these data is PMC2745708 (Free radical biology & medicine, 2009).

The target in assay [1] is NOS2 (Homo sapiens, UniProt P35228). The experiment in a line: 14-C-L-arginine to 14-C-L-citrulline conversion by purified recombinant NOS2. The assay is classed as biochemical.
Assay [2] has as its target NOS1 (Rattus norvegicus, UniProt P29476). The experiment in a line: 14-C-L-arginine to 14-C-L-citrulline conversion by purified recombinant NOS1. The assay is classed as biochemical. Put shortly:
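Purified recombinant rat NOS1 or human NOS2 holoprotein at 5 nM. Incubated 60 min at 37°C with 2.9 μM 14C-L-arginine and 10 μM unlabeled L-arginine in 50 mM HEPES pH 7.5, with 10 μM FAD, 1 mM DTT, 100 μM tetrahydrobiopterin, 200 μM NADPH, and graded test compound, in near-dark. Stopped with HEPES pH 5.5/citrulline/EDTA. 14C-citrulline separated on Dowex 50W-X8, scintillation-counted; percent inhibition calculated.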

In assay [3] the target is NOS3 (Bos taurus, UniProt P29473). As to the kind of experiment: 14-C-L-arginine to 14-C-L-citrulline conversion by purified recombinant NOS3. The assay is classed as biochemical, bovine. Particulars: purified recombinant enzyme. In outline:
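Purchased recombinant bovine NOS3, with NOS co-factors and 14C-L-arginine, with or without graded test compound, in near-dark conditions. 14C-L-citrulline formed was separated from 14C-L-arginine on a Dowex 50W-X8 cation-exchange column and counted by scintillation. Activity is given as percent inhibition.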

The target of assay [4] is NOS2 oxygenase domain (Homo sapiens, UniProt P35228). The experiment in a line: CO binding to reduced NOS2 oxygenase domain heme. Particulars: NOS2 oxygenase domain reduced with dithionite. Put shortly:
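Purified recombinant NOS2 oxygenase domain (about 3 μM final) reduced with dithionite and exposed to CO, with or without test compound. UV/visible spectra recorded, monitoring the ferrous-heme–CO peak at 445 nm.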

The subject of assay [5] is Raw 264.7 mouse macrophage cell line. The experiment in a line: NO production by interferon-gamma-activated macrophages. The assay is classed as cell-based. Particulars: 0.5, 2.0 or 8.0 μM for 24 hours with 500 units/ml murine interferon gamma. Put shortly:
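Raw 264.7 cells kept by serial passage in RPMI-1640 with 10% FBS. Activated 24 h with 500 units/ml murine interferon-gamma, with 0, 0.5, 2.0 or 8.0 μM test compound present throughout. Loaded with 10 μM DAF-FM for 30 min, washed, and fluorescence read at 495/515 nm. NO production given as percent of control; SEM from 6 separate experiments.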

[6] abbreviates: agent exposed to light for 60 minutes (with light).
Where [7] appears, read: agent not exposed to light (no light).
[8] abbreviates: purified recombinant enzyme, 60 min, 37°C.

NOS2 oxygenase domain, sequence (P35228 1-504 limits assumed): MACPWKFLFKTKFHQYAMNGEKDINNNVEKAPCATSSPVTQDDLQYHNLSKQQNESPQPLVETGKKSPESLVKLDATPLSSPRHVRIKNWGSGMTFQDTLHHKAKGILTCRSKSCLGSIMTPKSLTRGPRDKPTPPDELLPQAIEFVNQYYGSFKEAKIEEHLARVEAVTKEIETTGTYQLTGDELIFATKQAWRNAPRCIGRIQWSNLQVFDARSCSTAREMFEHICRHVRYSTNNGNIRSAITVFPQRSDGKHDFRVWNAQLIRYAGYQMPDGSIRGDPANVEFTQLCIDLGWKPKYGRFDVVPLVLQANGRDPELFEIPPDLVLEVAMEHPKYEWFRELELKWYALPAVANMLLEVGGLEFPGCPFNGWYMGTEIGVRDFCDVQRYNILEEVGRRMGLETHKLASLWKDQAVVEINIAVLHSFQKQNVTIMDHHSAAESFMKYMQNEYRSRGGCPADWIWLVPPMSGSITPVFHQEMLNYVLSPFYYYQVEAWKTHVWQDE

For `C/C1=C2/[N-][C@H]([C@H](CC(N)=O)[C@@]2(C)CCC(=O)NC[C@@H](C)OP(=O)([O-])O[C@H]2[C@@H](O)[C@@H](n3cnc4cc(C)c(C)cc43)O[C@@H]2CO)[C@]2(C)N=C(/C(C)=C3N=C(/C=C4N=C1[C@@H](CCC(N)=O)C\4(C)C)[C@@H](CCC(N)=O)[C@]\3(C)CC(N)=O)[C@@H](CCC(N)=O)[C@]2(C)CC(N)=O.[CH2-][C@H]1O[C@@H](n2cnc3c(N)ncnc32)[C@H](O)[C@@H]1O.[Co]` [Adenosylcobalamin], the “Estimated ED50 NOS2” value in assay [1] (setting [6]) was 60.0 µM; in assay [1] (setting [7]) it was 2148.0 µM. Moreover, the “Estimated ED50 NOS1” value in assay [2] (setting [6]) was 6.4 µM; in assay [2] (setting [7]), 498.0 µM.
In the case of `CC1(C)N([O])C(c2ccc(C(=O)[O-])cc2)=[N+]([O-])C1(C)C.[K+]` [Carboxy-PTIO, 2-(4-Carboxyphenyl)-4,4,5,5-tetramethylimidazoline-1-oxyl-3-oxide (potassium salt)], in assay [1] (setting [8]), the “Estimated ED50 NOS2” value is 1359.0 µM. The “Estimated ED50 NOS1” value in assay [2] (setting [8]) is 1360.0 µM.
Regarding `C/C1=C2/[N-][C@H]([C@H](CC(N)=O)[C@@]2(C)CCC(=O)NC[C@@H](C)O)[C@]2(C)N=C(/C(C)=C3N=C(/C=C4N=C1[C@@H](CCC(N)=O)C\4(C)C)[C@@H](CCC(N)=O)[C@]\3(C)CC(N)=O)[C@@H](CCC(N)=O)[C@]2(C)CC(N)=O.[Co+3]` [Cobinamide], the “Estimated ED50 NOS2” value in assay [1] (setting [8]) is 50.0 µM. Further, the “Estimated ED50 NOS1” value in assay [2] (setting [8]) is 15.0 µM. The “Estimated ED50 NOS3” value in assay [3] is 43.0 µM.
For the molecule `C/C1=C2/[N-]C([C@H](CC(N)=O)[C@@]2(C)CCC(=O)NCC(C)O)[C@]2(C)N=C(/C(C)=C3N=C(/C=C4N=C1[C@@H](CCC(N)=O)C\4(C)C)[C@@H](CCC(N)=O)[C@]\3(C)CC(N)=O)[C@@H](CCC(N)=O)[C@]2(C)CC(N)=O.[C-]#N.[C-]#N.[Co]` (stereo partly drawn) [Dicyanocobinamide], the “Effect on CO-induced spectral changes (ferrous-CO adduct formation)” value in assay [4] was “markedly diminished”. Besides, in assay [1] (setting [8]), the “Estimated ED50 NOS2” value was 2.29 µM. Besides, the “Estimated ED50 NOS1” value in assay [2] (setting [8]) is 0.23 µM. The “NO production by cells” value in assay [5] is given as “dose-dependent inhibition”. In addition, the “Estimated ED50 NOS3” value in assay [3] was 0.33 µM.
Take `C/C1=C2N=C(/C=C3N=C(/C(C)=C4\[N-]C(C(CC(N)=O)C4(C)CCC(=O)NCC(C)OP(=O)([O-])OC4C(CO)OC(n5cnc6cc(C)c(C)cc65)C4O)C4(C)N=C1C(CCC(N)=O)C4(C)CC(N)=O)C(CCC(N)=O)C\3(C)C)C(CCC(N)=O)C/2(C)CC(N)=O.NC(CCC(=O)NC(C[S-])C(=O)NCC(=O)O)C(=O)O.[Co+3]` (stereo not drawn) [Glutathionylcobalamin]: in assay [1] (setting [8]), the “Estimated ED50 NOS2” value is 29.0 µM. Besides, in assay [2] (setting [8]), the “Estimated ED50 NOS1” value was 9.6 µM. For the same molecule, the “Estimated ED50 NOS3” value in assay [3] is 41.0 µM.
The matching figures for `C/C1=C2/[N-][C@H]([C@H](CC(N)=O)[C@@]2(C)CCC(=O)NC[C@@H](C)OP(=O)([O-])O[C@H]2[C@@H](O)[C@@H](n3cnc4cc(C)c(C)cc43)O[C@@H]2CO)[C@]2(C)N=C(/C(C)=C3N=C(/C=C4N=C1[C@@H](CCC(N)=O)C\4(C)C)[C@@H](CCC(N)=O)[C@]\3(C)CC(N)=O)[C@@H](CCC(N)=O)[C@]2(C)CC(N)=O.[Co+3].[OH-]` [Hydroxocobalamin]: 21.1 µM, 5.7 µM and 9.1 µM.
For `C/C1=C2/[N-][C@H]([C@H](CC(N)=O)[C@@]2(C)CCC(=O)NC[C@H](C)OP(=O)([O-])O[C@H]2[C@@H](O)[C@@H](n3cnc4cc(C)c(C)cc43)O[C@@H]2CO)[C@]2(C)N=C(/C(C)=C3N=C(/C=C4N=C1[C@@H](CCC(N)=O)C\4(C)C)[C@@H](CCC(N)=O)[C@]\3(C)CC(N)=O)[C@@H](CCC(N)=O)[C@]2(C)CC(N)=O.[CH3-].[Co+3]` [Methylcobalamin], the “Estimated ED50 NOS2” value in assay [1] (setting [6]) was 63.0 µM; in assay [1] (setting [7]), 231.0 µM. The “Estimated ED50 NOS1” value in assay [2] (setting [6]) is 5.9 µM; in assay [2] (setting [7]) it was 576.0 µM.
With Cyanocobalamin, the “Estimated ED50 NOS2” value in assay [1] (setting [8]) was 1620.0 µM. For the same molecule, the “Estimated ED50 NOS1” value in assay [2] (setting [8]) is 72.0 µM. In assay [3], the “Estimated ED50 NOS3” value is 519.0 µM.
